Test results reported in paper PMC6512341 (ACS chemical neuroscience, 2018).

How the values were obtained:
[1] = Liver microsomal stability, mouse; assay type: in vitro ADME; conditions: liver microsomes
[2] = Hepatocyte stability, human; assay type: in vitro ADME; conditions: hepatocytes
[3] = biological target: CYP2C9 (Homo sapiens, UniProt P11712); experiment: CYP inhibition, 2C9; assay type: in vitro ADME
[4] = test system: acetylated histone 3; experiment: Histone acetylation in N2a cells; assay type: cell-based; conditions: compared to vehicle
In short: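 N2a cells treated at 1 µM or 10 nM; reference HDAC inhibitors served as positive controls. Histones extracted by kit; protein by micro BCA. Samples denatured in reducing buffer at 95 °C for 5 min and blotted to PVDF. Blocked in 5% BSA/TBST 1 h at RT; primaries overnight: acetyl-H3 K9+K14 1:1000, histone 4 1:1000. Ratios normalized to vehicle; n = 4; one-way ANOVA vs vehicle.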

[5] = biological target: CYP2C19 (Homo sapiens, UniProt P33261); experiment: CYP inhibition, 2C19; assay type: in vitro ADME
[6] = test system: acetylated α-tubulin; experiment: Immunoblot of acetylated α-tubulin in mouse hippocampus; assay type: in vivo, mice; conditions: 20 mg/kg, 2 h after treatment
In short: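 Male C57BL/6 WT and Fmr1−/− mice, 8–10 weeks old, given 20 mg/kg IP twice daily on days 1–2, plus a dose 1 h before cognitive testing on days 3 and 4. Hippocampi taken 2 h after treatment and homogenized in Tris pH 7.4 lysis buffer with protease and phosphatase inhibitors. Spun at 20,800 × g for 10 min; Bradford assay. 10 µg protein run on SDS-PAGE to nitrocellulose; acetyl-α-tubulin and α-tubulin antibodies at 1:4000.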

[7] = biological target: T1, CYP1A2 (Homo sapiens, UniProt P05177); experiment: CYP inhibition, 1A2; assay type: in vitro ADME
T1 sequence (P05177 1-516): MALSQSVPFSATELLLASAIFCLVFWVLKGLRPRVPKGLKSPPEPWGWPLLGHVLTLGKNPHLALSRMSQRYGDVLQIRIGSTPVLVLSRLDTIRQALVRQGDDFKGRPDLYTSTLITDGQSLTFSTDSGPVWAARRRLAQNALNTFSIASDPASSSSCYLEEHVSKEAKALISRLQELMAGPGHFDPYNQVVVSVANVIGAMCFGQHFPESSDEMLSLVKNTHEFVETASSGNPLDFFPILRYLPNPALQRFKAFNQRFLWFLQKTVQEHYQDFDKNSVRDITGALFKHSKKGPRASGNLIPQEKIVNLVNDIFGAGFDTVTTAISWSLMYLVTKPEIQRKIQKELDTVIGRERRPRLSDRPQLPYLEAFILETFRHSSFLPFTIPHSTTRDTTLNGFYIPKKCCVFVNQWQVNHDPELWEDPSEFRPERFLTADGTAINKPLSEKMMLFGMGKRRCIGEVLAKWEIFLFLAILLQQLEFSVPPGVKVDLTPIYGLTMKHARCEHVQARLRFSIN

[8] = test system: acetylated α-tubulin; experiment: α-Tubulin acetylation studies in HEK293 cells; assay type: cell-based; conditions: 0.01, 0.1, 1, and 10 μM
In short: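 HEK293 cells plated 24 h ahead and treated at 70% confluency with 10 nM–10 µM. Lysed in MPER with protease inhibitors; 2 µg protein boiled, run on 12% gel, transferred to PVDF. Blocked in 5% milk/TBST; anti-acetyl-tubulin 1:3000 overnight at 4 °C, then HRP secondary 1:5000; ECL. Reprobed for total α-tubulin at 1:1000. Densitometric ratio normalized to 10 µM reference HDAC6 inhibitor; n = 3–4; one-way ANOVA vs vehicle.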

[9] = biological target: CYP3A4 (Homo sapiens, UniProt P08684); experiment: CYP inhibition, 3A4; assay type: in vitro ADME
[10] = Hepatocyte stability, mouse; assay type: in vitro ADME; conditions: hepatocytes
[11] = Pilot brain and plasma pharmacokinetic studies of SW-100; assay type: in vivo, C57BL/6 male mice; conditions: male, C57BL/6, mouse, ip, 20 mg/kg
[12] = test system: Fmr1^−/− mice; experiment: Temporal order memory task; assay type: in vivo; conditions: 20 mg/kg IP
[13] = Liver microsomal stability, human; assay type: in vitro ADME; conditions: liver microsomes
[14] = test system: MDR1; experiment: Permeability studies in MDCK-MDR1 cells; assay type: in vitro ADME; conditions: dog, MDCK-MDR1
[15] = biological target: hERG (Homo sapiens, UniProt Q12809); experiment: hERG test in HEK293 cells; assay type: cell-based
[16] = biological target: CYP2D6 (Homo sapiens, UniProt P10635); experiment: CYP inhibition, 2D6; assay type: in vitro ADME
[17] = test system: TA98, TA100, TA1535, TA1537, WP2 uvrA; experiment: Ames test; assay type: cell-based, Salmonella typhimurium, Escherichia coli; conditions: presence and absence of S9 mix
[18] = test system: Fmr1^−/− mice; experiment: Novel object recognition task; assay type: in vivo; conditions: 20 mg/kg IP

Chain of CYP2C19 (P33261 whole entry): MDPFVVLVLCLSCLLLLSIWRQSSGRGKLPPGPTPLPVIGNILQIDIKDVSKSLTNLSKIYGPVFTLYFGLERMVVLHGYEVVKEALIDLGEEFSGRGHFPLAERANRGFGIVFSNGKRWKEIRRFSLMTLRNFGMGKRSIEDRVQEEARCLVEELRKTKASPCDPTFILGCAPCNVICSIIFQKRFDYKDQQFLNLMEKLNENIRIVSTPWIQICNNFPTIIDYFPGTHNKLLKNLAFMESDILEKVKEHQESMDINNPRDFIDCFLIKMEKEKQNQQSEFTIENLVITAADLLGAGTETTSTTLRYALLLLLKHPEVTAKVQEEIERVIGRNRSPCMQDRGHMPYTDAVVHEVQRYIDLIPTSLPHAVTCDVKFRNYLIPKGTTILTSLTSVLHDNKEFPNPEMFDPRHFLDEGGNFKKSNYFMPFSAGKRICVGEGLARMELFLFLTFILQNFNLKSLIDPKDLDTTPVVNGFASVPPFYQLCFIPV
Chain of CYP2D6 (P10635 whole entry): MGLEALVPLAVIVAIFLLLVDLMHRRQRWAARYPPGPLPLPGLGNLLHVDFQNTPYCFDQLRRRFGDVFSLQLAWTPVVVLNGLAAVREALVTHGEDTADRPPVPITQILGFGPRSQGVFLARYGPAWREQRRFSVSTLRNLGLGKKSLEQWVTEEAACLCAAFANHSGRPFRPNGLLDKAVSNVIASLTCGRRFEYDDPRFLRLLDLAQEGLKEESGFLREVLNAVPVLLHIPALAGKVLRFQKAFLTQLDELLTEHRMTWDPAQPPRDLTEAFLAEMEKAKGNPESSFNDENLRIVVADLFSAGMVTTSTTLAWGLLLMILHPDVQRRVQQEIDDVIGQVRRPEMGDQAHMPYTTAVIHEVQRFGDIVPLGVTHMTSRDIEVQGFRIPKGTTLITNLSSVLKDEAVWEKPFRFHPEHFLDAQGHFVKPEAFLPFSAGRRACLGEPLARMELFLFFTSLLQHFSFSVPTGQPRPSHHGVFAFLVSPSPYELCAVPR
Chain of hERG (Q12809 whole entry): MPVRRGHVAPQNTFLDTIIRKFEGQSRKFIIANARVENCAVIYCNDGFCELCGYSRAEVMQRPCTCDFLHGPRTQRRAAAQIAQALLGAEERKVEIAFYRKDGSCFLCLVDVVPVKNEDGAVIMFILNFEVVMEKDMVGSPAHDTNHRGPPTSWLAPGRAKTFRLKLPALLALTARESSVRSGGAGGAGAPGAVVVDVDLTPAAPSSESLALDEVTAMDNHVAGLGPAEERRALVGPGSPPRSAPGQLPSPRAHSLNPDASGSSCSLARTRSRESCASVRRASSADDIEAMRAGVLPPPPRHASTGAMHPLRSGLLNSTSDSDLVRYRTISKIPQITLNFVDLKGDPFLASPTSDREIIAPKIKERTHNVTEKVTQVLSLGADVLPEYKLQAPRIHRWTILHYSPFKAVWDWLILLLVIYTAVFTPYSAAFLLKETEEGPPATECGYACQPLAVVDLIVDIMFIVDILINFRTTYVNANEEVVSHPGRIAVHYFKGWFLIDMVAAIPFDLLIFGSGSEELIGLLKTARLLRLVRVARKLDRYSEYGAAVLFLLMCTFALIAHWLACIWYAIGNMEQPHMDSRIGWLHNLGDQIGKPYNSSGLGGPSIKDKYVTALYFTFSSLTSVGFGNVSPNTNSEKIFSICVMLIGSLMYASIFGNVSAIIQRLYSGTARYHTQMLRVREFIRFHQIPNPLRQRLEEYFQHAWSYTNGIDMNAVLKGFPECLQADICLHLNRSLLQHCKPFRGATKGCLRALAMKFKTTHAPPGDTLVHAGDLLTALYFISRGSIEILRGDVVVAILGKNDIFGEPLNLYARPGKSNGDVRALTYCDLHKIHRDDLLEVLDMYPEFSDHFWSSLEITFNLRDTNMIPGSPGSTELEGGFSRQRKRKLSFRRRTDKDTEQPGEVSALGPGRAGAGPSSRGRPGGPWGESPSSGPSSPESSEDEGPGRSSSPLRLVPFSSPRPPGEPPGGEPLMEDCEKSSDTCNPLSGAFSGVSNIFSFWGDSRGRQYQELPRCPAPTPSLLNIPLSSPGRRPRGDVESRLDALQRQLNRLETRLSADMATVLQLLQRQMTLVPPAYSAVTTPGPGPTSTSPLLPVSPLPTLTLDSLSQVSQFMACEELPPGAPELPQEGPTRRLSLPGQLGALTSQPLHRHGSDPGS
Chain of CYP2C9 (P11712 whole entry): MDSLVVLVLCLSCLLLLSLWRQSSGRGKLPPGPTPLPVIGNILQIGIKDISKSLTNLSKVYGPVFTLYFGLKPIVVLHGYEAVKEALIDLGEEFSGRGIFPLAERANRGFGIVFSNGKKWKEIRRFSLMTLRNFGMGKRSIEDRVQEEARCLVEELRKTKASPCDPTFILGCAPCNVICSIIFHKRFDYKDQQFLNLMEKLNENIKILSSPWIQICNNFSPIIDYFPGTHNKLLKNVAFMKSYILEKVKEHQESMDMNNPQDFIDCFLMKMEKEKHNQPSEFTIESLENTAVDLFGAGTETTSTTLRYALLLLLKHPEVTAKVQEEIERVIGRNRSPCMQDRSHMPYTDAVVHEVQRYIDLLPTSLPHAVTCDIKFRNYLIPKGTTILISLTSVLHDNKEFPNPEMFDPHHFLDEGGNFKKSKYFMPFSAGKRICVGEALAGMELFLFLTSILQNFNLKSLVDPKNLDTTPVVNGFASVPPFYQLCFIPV
Chain of CYP3A4 (P08684 whole entry): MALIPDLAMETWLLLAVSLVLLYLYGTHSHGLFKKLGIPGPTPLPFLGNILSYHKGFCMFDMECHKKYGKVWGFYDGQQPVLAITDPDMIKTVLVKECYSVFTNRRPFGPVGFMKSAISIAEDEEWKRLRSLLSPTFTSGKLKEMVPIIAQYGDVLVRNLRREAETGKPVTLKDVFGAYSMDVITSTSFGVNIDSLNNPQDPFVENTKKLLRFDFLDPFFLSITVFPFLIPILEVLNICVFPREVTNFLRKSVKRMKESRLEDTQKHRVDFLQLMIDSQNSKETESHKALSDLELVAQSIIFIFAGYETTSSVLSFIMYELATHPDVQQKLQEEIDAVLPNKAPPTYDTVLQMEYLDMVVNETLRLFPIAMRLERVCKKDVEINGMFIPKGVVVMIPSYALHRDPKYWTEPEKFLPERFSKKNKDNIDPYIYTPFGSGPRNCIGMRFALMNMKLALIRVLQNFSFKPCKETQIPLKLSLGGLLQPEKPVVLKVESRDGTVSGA

Q: For `O=C(NO)c1ccc(CN2CCCc3cc(Cl)ccc32)cc1` [SW-100, 4-((6-Chloro-3,4-dihydroquinolin-1(2H)-yl)methyl)-N-hydroxybenzamide], which half-life [1] is on record?
A: 23 min

Q: What about the half-life [2] of the same molecule?
A: 30 min

Q: What about the inhibition at 10 µM [3] of the same molecule?
A: 18.8%

Q: And the “levels of acetylated histone 3 to histone 4” value [4]?
A: < 1.5 fold

Q: And the inhibition at 10 µM [5]?
A: 83.2%

Q: What about the “acetylated α-tubulin levels in the hippocampus” value ([6]; Fmr1^−/− mice) of the same molecule?
A: significantly increased

Q: What about the “hippocampal α-tubulin acetylation” value ([6]; WT mice) of the same molecule?
A: no significant influence

Q: What about the inhibition at 10 µM [7] of the same molecule?
A: 20.5%

Q: And the “effect on acetylated α-tubulin levels (in words)” value [8]?
A: more obvious increase in the acetylated α-tubulin levels in a dose-dependent manner

Q: What about the inhibition at 10 µM [9] of the same molecule?
A: -0.63%

Q: And the half-life [10]?
A: 10 min

Q: What about the concentration at 1 h ([11]; brain) of the same molecule?
A: 142 ± 52.3 ng/mL

Q: What about the concentration at 4 h ([11]; brain) of the same molecule?
A: 11.5 ± 0.3 ng/mL

Q: What about the Kp at 1 h ([11]; brain/plasma) of the same molecule?
A: 2.44

Q: And the concentration at 1 h ([11]; plasma)?
A: 58.2 ± 24.9 ng/mL

Q: What about the concentration at 4 h ([11]; plasma) of the same molecule?
A: 2.52 ± 0.13 ng/mL

Q: What about the “temporal order: time exploring first versus most recent object” value [12] of the same molecule?
A: spent significantly more time exploring the first object compared to the most recent object presented

Q: And the half-life [13]?
A: 23 min

Q: And the Papp A→B at 2 h [14]?
A: 4.58 ×10⁻⁶ cm/s

Q: What about the Papp B→A at 2 h [14] of the same molecule?
A: 2.33 ×10⁻⁶ cm/s

Q: And the IC50 [15]?
A: 12.2 µM

Q: What about the inhibition at 10 µM [16] of the same molecule?
A: 2.51%

Q: What about the Ames test [17] of the same molecule?
A: negative

Q: What about the “novel object recognition: time exploring novel versus familiar object” value ([18]; Fmr1^−/− mice) of the same molecule?
A: spent significantly more time exploring the novel object than the familiar object

Q: And the novel object recognition ([18]; WT mice)?
A: did not alter the novel object recognition of WT mice
